By IC50 is commonly meant the concentration at which inhibition is half-maximal.

We go through eight compounds from ChEMBL document CHEMBL1151765, “Rational design of substituted diarylureas: a scaffold for binding to G-quadruplex motifs” (J Med Chem, 2008).

Active and inactive are the calls of the source. No cut-off for these calls is given here.

Assay [1] relates to MCF7. The experiment in a line: Cytotoxicity against human MCF7 cells after 96 hrs by SRB assay. The note with it: MCF7, 96 h. The format is functional, cell-based. In general terms: In SRB staining, fixed cells bind dye roughly in proportion to their protein.
The nature of assay [2]: Stabilization of d[AGAG3AG2GCGCTG3AG2AG3GCT] sequence of c-kit1 G-quadruplex DNA assessed as change in melting temperature at 1 uM by FRET assay. The essentials: (§1)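 Dual-labelled FAM/TAMRA oligos at 400nM in 60mM KCl potassium cacodylate buffer, pH 7.4, heated to 85 °C for 10 min, then cooled. Ligand added to 1µM; buffer alone as negative control. Excitation 450–495nm, emission read at 515–545nm every 0.5 °C from 30–100 °C. ΔTm is ligand Tm minus control Tm, from four experiments ± maximum sd; c-kit1 curves fitted to sigmoids.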

Assay [3] is described as follows: Stabilization of d[G3(T2AG3)3] sequence of F21T telomeric G-quadruplex DNA assessed as change in melting temperature at 1 uM by FRET assay relative to BRACO-19 in presence of calf thymus DNA. The essentials: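 F21T FRET melting with ligand at 1µM in the presence of calf thymus DNA competitor at increasing bp concentrations. Retained stabilization, from three experiments, normalized to the ligand's ΔTm with no competitor (100%) ± normalized sd.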

Assay [4] has as its system A549. As to the kind of experiment: Cytotoxicity against human A549 cells after 96 hrs by SRB assay. The format is functional, cell-based. The note with it: A549, 96 h.
Assay [5] in a line: Stabilization of d[G3(T2AG3)3] sequence of F21T telomeric G-quadruplex DNA assessed as change in melting temperature at 1 uM by FRET assay. An outline of the steps: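 Dual-labelled oligo (5′-FAM, 3′-TAMRA) at 400nM in FRET buffer (60mM KCl, K cacodylate, pH 7.4), heated to 85 °C for 10 min, cooled to room temperature. Ligand added from DMSO dilution. Excitation 450–495nm, emission 515–545nm, read every 0.5 °C from 30–100 °C. ΔTm from four experiments: averaged ligand Tm minus averaged buffer-control Tm, ± maximum sd.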

Assay [6] can be described thus: Stabilization of d[(TA)2GC(TA)2T6(TA)2]GC(TA)2 sequence of duplex DNA assessed as change in melting temperature at 1 uM by FRET assay. An outline of the steps: as §1
Assay [7] in a line: Cytotoxicity against human WI38 cells after 96 hrs by SRB assay. The format is cell-based. The note with it: WI-38, 96 h.
Assay [8] relates to A549. The experiment in a line: Selectivity ratio of IC50 for human A549 cells to IC50 for human WI38 cells.
The nature of assay [9]: Stabilization of d[C3G3CG3CGCGAG3AG4AG2] sequence of c-kit2 G-quadruplex DNA assessed as change in melting temperature at 1 uM by FRET assay. The essentials: as §1
In assay [10] the test system is MCF7. The experiment in a line: Selectivity ratio of IC50 for human MCF7 cells to IC50 for human WI38 cells.

`O=C(CCCN1CCCC1)Nc1cc(NC(=O)Nc2cc(NC(=O)CCCN3CCCC3)cc(C(=O)Nc3ccccc3)c2)cc(C(=O)Nc2ccccc2)c1`: the results for the IC50 (in the assay with MCF7 [1]; in the assay on A549 [4]; in [7]) were 24.2 µM, 30.6 µM and 11 µM, respectively. For the same compound, the change in melting temperature (ΔTm) in assay [2] worked out at 6.3 °C; in assay [5], 12.3 °C; in assay [6], 0.5 °C; in assay [9], 11.7 °C. Besides, the outcome in [3] was Active. For the same compound, in the assay with A549 [8], the Ratio IC50 is 0.4.

Turning to `O=C(CN1CCCC1)Nc1cccc(NC(=O)c2cccc(NC(=O)Nc3cccc(C(=O)Nc4cccc(NC(=O)CN5CCCC5)c4)c3)c2)c1`, the half-inhibitory concentration (IC50) is 34.1 µM with MCF7 [1], above 50 µM with A549 [4] and 22.8 µM in assay [7]. Also, the change in melting temperature (ΔTm) was 3.4 °C in [2], 6.8 °C in assay [5], 0.3 °C in [6] and 10.5 °C in assay [9]. The outcome in [3] was Active. In the assay on A549 [8], the “Ratio IC50” value amounted to 0.5.

As for `O=C(CCN1CCCC1)Nc1cccc(NC(=O)c2cccc(NC(=O)Nc3cccc(C(=O)Nc4cccc(NC(=O)CCN5CCCC5)c4)c3)c2)c1`, the results for the IC50 (in the assay with MCF7 [1]; in the assay with A549 [4]; in assay [7]) were 14.4 µM, above 50 µM and 19.5 µM, respectively. For the same compound, the change in melting temperature (ΔTm) in assay [2] was found to be 6.7 °C; in assay [5] it was 14.1 °C; in assay [6] it was 2.8 °C; in assay [9], 15.3 °C. The result in [3] was Active. The “Ratio IC50” value in the assay on A549 [8] is 0.4.

Regarding `CN(C)CCC(=O)Nc1ccc(NC(=O)c2cccc(NC(=O)Nc3cccc(C(=O)Nc4ccc(NC(=O)CCN(C)C)cc4)c3)c2)cc1`, the concentration for half-maximal inhibition (IC50) in the assay on MCF7 [1] is 12.2 µM; in the assay with A549 [4], above 50 µM; in [7] it was above 50 µM. In addition, the change in melting temperature (ΔTm) came out at 2.9 °C in [2], 12.3 °C in [5], 0.1 °C in assay [6] and 13.6 °C in assay [9]. The outcome in assay [3] was Active. Further, the “Ratio IC50” value in the assay with A549 [8] is 1.

As to `O=C(CCN1CCOCC1)Nc1ccc(NC(=O)c2cccc(NC(=O)Nc3cccc(C(=O)Nc4ccc(NC(=O)CCN5CCOCC5)cc4)c3)c2)cc1`, the IC50 is 40.6 µM in the assay with MCF7 [1], above 50 µM in the assay with A549 [4] and above 50 µM in assay [7]. Also, the values for the change in melting temperature (ΔTm) in assay [5], in [6] and in assay [9] were 1 °C, 0.2 °C and 1.3 °C, respectively.

For the compound `O=C(CN1CCCC1)Nc1cc(NC(=O)Nc2cc(NC(=O)CN3CCCC3)cc(C(=O)Nc3ccccc3)c2)cc(C(=O)Nc2ccccc2)c1`, the half-inhibitory concentration (IC50) in the assay on MCF7 [1] was 21.9 µM; with A549 [4] it was above 50 µM; in assay [7] it was 13.8 µM. Also, the change in melting temperature (ΔTm) in assay [2] turned out to be 5.3 °C; in assay [5], 13.6 °C; in [9], 8.7 °C. In addition, in assay [3], the result was Active. For the same compound, the figures for the Ratio IC50 with A549 [8] and with MCF7 [10] were 0.3 and 0.6, respectively.

As to `O=C(CCCN1CCCC1)Nc1cccc(NC(=O)c2cccc(NC(=O)Nc3cccc(C(=O)Nc4cccc(NC(=O)CCCN5CCCC5)c4)c3)c2)c1`, the values for the half-inhibitory concentration (IC50) (in the assay on MCF7 [1]; in the assay on A549 [4]; in assay [7]) were 49.6 µM, above 50 µM and 26.4 µM, respectively. The figures for the change in melting temperature (ΔTm) in assay [2], in assay [5] and in [9] were 7.8 °C, 13.6 °C and 16.3 °C, respectively. For the same compound, in [3], the outcome was Active. The “Ratio IC50” value with A549 [8] worked out at 0.5.

In the case of `O=C(CN1CCCC1)Nc1ccc(NC(=O)c2ccc(NC(=O)Nc3ccc(C(=O)Nc4ccc(NC(=O)CN5CCCC5)cc4)cc3)cc2)cc1`, the IC50 (with MCF7 [1]; in the assay with A549 [4]; in [7]) was above 25 µM throughout. The “Ratio IC50” value in the assay on A549 [8] was found to be 1.
